ChEMBL document CHEMBL4811253, “Flavonoid-triazolyl hybrids as potential anti-hepatitis C virus agents: Synthesis and biological evaluation” (Eur J Med Chem, 2021)
Activity calls are given as the source filed them. The rule behind the calls is not given here.

Tests used:
Huh-7 = test: Cytotoxicity against human Huh7 cells assessed as reduction in cell viability at 100 ug/ml incubated for 72 hrs by XTT assay; type: cell-based; conditions: huh-7, 72 h, dose 100 µg/ml
Procedure, shortened: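 Huh7 cells (1 × 10⁴/well) seeded overnight, exposed to compound at 100 µg/mL for 72 h; viability by XTT (Cell Proliferation Kit II) per the kit instructions. Cells grown in DMEM with 10% FBS, 37 °C, 5% CO₂.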

Hepatitis C virus [1] = test: Antiviral activity against HCV JFH-1 in Huh7 cells assessed as reduction in NS3 protein expression by Western blotting analysis; type: functional, organism-based; conditions: Hepacivirus hominis, Huh-7, dose 1-100 µM
Procedure, shortened: (§1)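 Huh7 cells treated with compound at 1, 10 and 100 µM (concentrations as stated in text). Lysates in RIPA buffer, heated with Laemmli buffer at 95 °C for 10 min. Western blot probed with anti-NS3 (1/1000), anti-Core (1/3000) and anti-GAPDH (1/1000), HRP secondary antibodies, chemiluminescence detection.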

Hepatitis C virus [2] = test: Antiviral activity against HCV JFH-1 in Huh7 cells assessed as reduction in HCV core protein expression by Western blotting analysis; type: functional, organism-based; conditions: Hepacivirus hominis, Huh-7, dose 1-100 µM; procedure, shortened: as §1
Hepatitis C virus [3] = test: Antiviral activity against HCV JFH-1 infected in Huh7 cells overexpressing mCherry-NLS-IPS protein at 100 ug/ml pre-infected with virus for 6 hrs followed by compound addition for 72 hrs by fluorescence assay; type: functional, organism-based; conditions: Hepacivirus hominis, Huh-7, dose 100.0 µg/ml
Procedure, shortened: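 Huh7 cells carrying mCherry-NLS-IPS were made by transducing them with a recombinant virus from 293T cells (VSV-G, Pol and mCherry-NLS-IPS1 plasmids). These cells were seeded at 5×10⁴ per well overnight in DMEM with 10% FBS at 37 °C and 5% CO₂, then infected with HCV JFH1 (MOI 1) for 6 h. After washing they were cultured with compound for 72 h, with sofosbuvir as positive control. The readout was microscopic imaging of red fluorescence shifting from cytoplasm to nucleus after NS3/4A cleavage.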

Hepatitis C virus [4] = test: Antiviral activity against HCV JFH-1 in Huh7 cells infected with supernatant from 72 hrs at 100 ug/ml compound treated Huh7 cells with HCV JFH-1 infection assessed as inhibition of HCV progeny virus production by measuring viral RNA level measured after 48 hrs post re-infection by RT-PCR analysis; type: functional, organism-based; conditions: Hepacivirus hominis, Huh-7, dose 100.0 µg/ml, time 120.0 hrs
Procedure, shortened: (§2)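 Huh7 cells (1 × 10⁴/well, overnight) infected with HCV at MOI 0.1 for 6 h, virus washed out, then compound for 72 h (single 100 µg/mL screen; or 1, 3, 10, 30 µM dose series). Supernatant used to reinfect fresh Huh7 cells; 48 h later total RNA column-extracted and HCV RNA quantified by real-time RT-PCR. IFNa 10 U/mL as reference.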

Hepatitis C virus [5] = test: Antiviral activity against HCV pseudo-particle infected in human Huh-7 cells assessed as inhibition of viral entry at 10 uM incubated for 24 hrs prior to infection and measured after 48 hrs post infection by bright Glo-luciferase reporter gene assay; type: functional, Hepacivirus hominis, JFH-1; parameters: scale not given: the % may be the effect or the level left
Procedure, shortened: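 Huh-7 cells (5 × 10³/well) pretreated with compound for 24 h, then infected with HCV pseudoparticles. Virus and compound washed out after 6 h of infection. Luciferase read with Bright-Glo reagent 48 h later.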

Hepatitis C virus [6] = test: Antiviral activity against HCV JFH-1 in Huh7 cells infected with supernatant from 3 days compound treated Huh7 cells with HCV JFH-1 infection assessed as reduction in HCV production by measuring viral RNA level measured after 48 hrs post re-infection by RT-PCR analysis; type: functional, organism-based; conditions: for Activity: Hepacivirus hominis, Huh-7, time 3.0 day; for IC50: JFH-1, Huh-7; procedure, shortened: as §2
Hepatitis C virus [7] = test: Antiviral activity against HCV JFH-1 infected in Huh7 cells assessed as inhibition of HCV replication at 10 uM after 72 hrs by luciferase reporter gene assay; type: functional, organism-based; conditions: Hepacivirus hominis, Huh-7
Procedure, shortened: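 Huh7 cells transfected with subgenomic JFH1 replicon carrying luciferase (SGR-Luc-JFH1), then treated with compound; luciferase activity in cell extracts read after 72 h.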

Hepatitis C virus [8] = test: Antiviral activity against HCV JFH-1 in Huh7 cells infected with supernatant from 3 days at 30 uM of compound treated Huh7 cells with HCV JFH-1 infection assessed as reduction in HCV production by measuring viral RNA level measured after 48 hrs post re-infection by RT-PCR analysis; type: functional, organism-based; conditions: Hepacivirus hominis, Huh-7, time 120.0 hrs; procedure, shortened: as §2
Hepatitis C virus [9] = test: Antiviral activity against wild-type HCV infected in human Huh-7 cells assessed as inhibition of viral entry at 10 uM incubated for 24 hrs prior to infection and measured after 48 hrs post infection by RT-PCR; conditions: Hepacivirus hominis, JFH-1

Q: How did the Activity (Huh-7) turn out when `Cn1cc(COc2ccc3c(c2)OC(c2ccc4c(c2)C=CC(C)(C)O4)CC3=O)nn1` (stereo not drawn) was run?
A: Non-Toxic

Q: How did the Activity (Huh-7) turn out when `CC1(C)C=Cc2cc(C3CC(=O)c4ccc(OCc5cn(Cc6ccc([N+](=O)[O-])cc6)nn5)cc4O3)ccc2O1` (stereo not drawn) was run?
A: Non-Toxic

Q: For `CCn1cc(COc2ccc3c(c2)OC(c2ccc4c(c2)C=CC(C)(C)O4)CC3=O)nn1` (stereo not drawn), which Activity (Huh-7) is on record?
A: Non-Toxic

Q: Which Activity (Huh-7) does the source give for `CC1(C)C=Cc2cc(C3CC(=O)c4ccc(OCc5cn(Cc6ccncc6)nn5)cc4O3)ccc2O1` (stereo not drawn) here?
A: Toxic

Q: `CC1(C)C=Cc2cc(C3CC(=O)c4ccc(OCc5cn(Cc6ccccc6F)nn5)cc4O3)ccc2O1` (stereo not drawn) was tested. Which Activity (Huh-7) did it give?
A: Non-Toxic

Q: What does the source list for `CC1(C)C=Cc2cc(C3CC(=O)c4ccc(OCc5cn(Cc6ccc(Br)cc6)nn5)cc4O3)ccc2O1` (stereo not drawn)?
A: Activity (Hepatitis C virus [1]): Dose-Dependent Effect; Activity (Hepatitis C virus [2]): Dose-Dependent Effect; Activity (Hepatitis C virus [3]): Active; Activity (Huh-7): Non-Toxic; Activity (Hepatitis C virus [4]): Active

Q: For `CCCCCn1cc(COc2ccc3c(c2)OC(c2ccc4c(c2)C=CC(C)(C)O4)CC3=O)nn1` (stereo not drawn), which Activity (Hepatitis C virus [3]) is on record?
A: Active

Q: And the Activity (Huh-7)?
A: Non-Toxic

Q: And the Activity (Hepatitis C virus [4])?
A: Active

Q: How did the Activity (Huh-7) turn out when `CC1(C)C=Cc2cc(C3CC(=O)c4ccc(OCc5cn(Cc6ccccc6)nn5)cc4O3)ccc2O1` (stereo not drawn) was run?
A: Toxic

Q: How did the Activity (Hepatitis C virus [1]) turn out when `CC1(C)C=Cc2cc(C3CC(=O)c4ccc(OCc5cn(Cc6ccccc6Cl)nn5)cc4O3)ccc2O1` (stereo not drawn) was run?
A: Dose-Dependent Effect

Q: And the Activity (Hepatitis C virus [5])?
A: 34%

Q: What about the Activity (Hepatitis C virus [6]) of the same compound?
A: Dose-Dependent Effect

Q: And the IC50 (Hepatitis C virus [6])?
A: 5.29 µM

Q: What about the Activity (Hepatitis C virus [7]) of the same compound?
A: inactive

Q: And the Activity (Hepatitis C virus [2])?
A: Dose-Dependent Effect

Q: And the Activity (Hepatitis C virus [3])?
A: Active

Q: And the Activity (Huh-7)?
A: Non-Toxic

Q: What about the Activity (Hepatitis C virus [4]) of the same compound?
A: Active

Q: And the Activity (Hepatitis C virus [8])?
A: Active

Q: And the Activity (Hepatitis C virus [9])?
A: Active

Q: With `CCCCCCCCCn1cc(COc2ccc3c(c2)OC(c2ccc4c(c2)C=CC(C)(C)O4)CC3=O)nn1` (stereo not drawn) as the compound, how does the Activity (Huh-7) read?
A: Non-Toxic

Q: How did the Activity (Hepatitis C virus [1]) turn out when `CC1(C)C=Cc2cc(C3CC(=O)c4ccc(OCc5cn(Cc6ccc(F)cc6)nn5)cc4O3)ccc2O1` (stereo not drawn) was run?
A: Dose-Dependent Effect

Q: What about the Activity (Hepatitis C virus [5]) of the same compound?
A: 52%

Q: And the Activity (Hepatitis C virus [6])?
A: Dose-Dependent Effect

Q: What about the IC50 (Hepatitis C virus [6]) of the same compound?
A: 9 µM

Q: What about the Activity (Hepatitis C virus [7]) of the same compound?
A: inactive

Q: And the Activity (Hepatitis C virus [2])?
A: Dose-Dependent Effect

Q: What about the Activity (Hepatitis C virus [3]) of the same compound?
A: Active

Q: What about the Activity (Huh-7) of the same compound?
A: Non-Toxic

Q: What about the Activity (Hepatitis C virus [4]) of the same compound?
A: Active

Q: And the Activity (Hepatitis C virus [8])?
A: Active

Q: And the Activity (Hepatitis C virus [9])?
A: Active

Q: With `CC1(C)C=Cc2cc(C3CC(=O)c4ccc(OCc5cn(Cc6ccc(C(F)(F)F)cc6)nn5)cc4O3)ccc2O1` (stereo not drawn) as the compound, how does the Activity (Huh-7) read?
A: Non-Toxic

Q: How did the Activity (Huh-7) turn out when `CC1(C)C=Cc2cc(C3CC(=O)c4ccc(OCc5cn(Cc6cccc(F)c6)nn5)cc4O3)ccc2O1` (stereo not drawn) was run?
A: Non-Toxic

Q: How did the Activity (Huh-7) turn out when `COc1cccc(Cn2cc(COc3ccc4c(c3)OC(c3ccc5c(c3)C=CC(C)(C)O5)CC4=O)nn2)c1` (stereo not drawn) was run?
A: Non-Toxic

Q: Which Activity (Huh-7) does the source give for `COc1cc(Cn2cc(COc3ccc4c(c3)OC(c3ccc5c(c3)C=CC(C)(C)O5)CC4=O)nn2)cc(OC)c1` (stereo not drawn) here?
A: Non-Toxic

Q: Which Activity (Huh-7) does the source give for `CCCCn1cc(COc2ccc3c(c2)OC(c2ccc4c(c2)C=CC(C)(C)O4)CC3=O)nn1` (stereo not drawn) here?
A: Non-Toxic

Q: With `CC1(C)C=Cc2cc(C3CC(=O)c4ccc(O)cc4O3)ccc2O1` (stereo not drawn) as the compound, how does the Activity (Huh-7) read?
A: Non-Toxic

Q: `CCCCCCn1cc(COc2ccc3c(c2)OC(c2ccc4c(c2)C=CC(C)(C)O4)CC3=O)nn1` (stereo not drawn) was tested. Which Activity (Hepatitis C virus [3]) did it give?
A: Active

Q: What about the Activity (Huh-7) of the same compound?
A: Non-Toxic

Q: What about the Activity (Hepatitis C virus [4]) of the same compound?
A: Active

Q: Which Activity (Huh-7) does the source give for `Cc1ccc(Cn2cc(COc3ccc4c(c3)OC(c3ccc5c(c3)C=CC(C)(C)O5)CC4=O)nn2)cc1` (stereo not drawn) here?
A: Non-Toxic

Q: For `CC1(C)C=Cc2cc(C3CC(=O)c4ccc(OCc5cn(Cc6cc(Cl)cc(Cl)c6)nn5)cc4O3)ccc2O1` (stereo not drawn), which Activity (Huh-7) is on record?
A: Non-Toxic
